# ChEMBL document CHEMBL3785075, “Novel Water-Soluble Amphotericin B-PEG Conjugates with Low Toxicity and Potent in Vivo Efficacy” (J Med Chem, 2016)
# Active and inactive are the calls of the source. The calls are words filed in the database; no cut-off is given here.
# How the values were obtained:
# Rhizopus arrhizus = experiment: Antifungal activity against Rhizopus oryzae after 48 hrs by CLSI-M27-A3 method; format: functional
# Aspergillus flavus = experiment: Antifungal activity against Aspergillus flavus after 48 hrs by CLSI-M27-A3 method; format: functional
# [1] = Toxicity in iv dosed ICR mouse; format: organism-based; settings: in vivo
# Pichia kudriavzevii = experiment: Antifungal activity against Candida krusei after 48 hrs by CLSI-M27-A3 method; format: functional
# [2] = Toxicity against human RBC assessed as hemolytic activity at 6 ug/ml after 1 to 21 hrs; format: cell-based; settings: erythrocyte
# [3] = Solubility of compound in saline by HPLC analysis; format: physicochemical
# Aspergillus terreus = experiment: Antifungal activity against Aspergillus terreus after 48 hrs by CLSI-M27-A3 method; format: functional
# [4] = Chemical stability of compound in phosphate buffer saline assessed as hydrolysis after 24 hrs by HPLC analysis; format: physicochemical; settings: read-out: Drug degradation
# How it was run: (§1)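 Conjugate incubated in phosphate-buffered saline; samples taken at 4 h and after prolonged incubation to 24 h; percent hydrolysis determined by HPLC.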
# [5] = Chemical stability of compound in phosphate buffer saline assessed as hydrolysis after 4 hrs by HPLC analysis; format: physicochemical; how it was run: as §1
# Candida albicans [6] = experiment: Antifungal activity against Candida albicans after 48 hrs by CLSI-M27-A3 method; format: functional
# MEF [7] = experiment: Cytotoxicity against mouse MEF cells assessed as cell viability after 24 hrs by MTT assay; format: cell-based
# Aspergillus niger = experiment: Antifungal activity against Aspergillus niger after 48 hrs by CLSI-M27-A3 method; format: functional
# Aspergillus fumigatus = experiment: Antifungal activity against Aspergillus fumigatus after 48 hrs by CLSI-M27-A3 method; format: functional
# [8] = Fraction unbound in ICR mouse plasma by HPLC analysis; format: ADME, cell-free
# Candida albicans [9] = experiment: Antifungal activity against Candida albicans CBS 562 infected in ICR mouse assessed as fungal burden in mouse kidney at 1 mg/kg after 24 hrs; format: functional, organism-based
# [10] = Elimination half life in ICR mouse at 1 mg/kg, iv by HPLC analysis; format: ADME, organism-based; settings: in vivo, read-out: beta t1/2 (converted)
# Candida albicans [11] = experiment: Antifungal activity against Candida albicans CBS 562 infected in ICR mouse assessed as fungal burden in mouse spleen at 1 mg/kg after 24 hrs; format: functional, organism-based
# Candida albicans [12] = experiment: Antifungal activity against Candida albicans CBS 562 infected in ICR mouse assessed as fungal burden in mouse kidney at 1.75 mg/kg after 24 hrs; format: functional, organism-based
# [13] = Elimination rate constant in ICR mouse at 1 mg/kg, iv by HPLC analysis; format: ADME, organism-based; settings: in vivo
# Mus musculus [14] = experiment: Metabolic stability in ICR mouse at 1 mg/kg, iv after 48 hrs by HPLC analysis; format: ADME, organism-based; settings: in vivo
# [15] = Mean residence time(0 to 24 hrs) in ICR mouse at 7.5 mg/kg, iv after 24 hrs by HPLC analysis; format: ADME, organism-based; settings: in vivo
# Candida albicans [16] = experiment: Antifungal activity against Candida albicans CBS 562 infected in ICR mouse assessed as fungal burden in mouse kidney at 7 mg/kg after 24 hrs; format: functional, organism-based
# Candida albicans [17] = experiment: Antifungal activity against Candida albicans CBS 562 infected in ICR mouse assessed as fungal burden in mouse spleen at 1.75 mg/kg after 24 hrs; format: functional, organism-based
# Candida albicans [18] = experiment: Antifungal activity against Candida albicans CBS 562 infected in ICR mouse assessed as increase in survival rate of animal at 1 mg/kg after 24 days; format: functional, organism-based
# [19] = Clearance in ICR mouse at 1 mg/kg, iv after 24 hrs by HPLC analysis; format: ADME, organism-based; settings: in vivo
# Candida albicans [20] = experiment: Antifungal activity against Candida albicans CBS 562 infected in ICR mouse assessed as increase in survival rate of animal at 1.75 mg/kg after 24 days; format: functional, organism-based
# Candida albicans [21] = experiment: Antifungal activity against Candida albicans CBS 562 infected in ICR mouse assessed as increase in survival rate of animal at 7 mg/kg after 24 days; format: functional, organism-based
# Candida albicans [22] = experiment: Antifungal activity against Candida albicans CBS 562 infected in ICR mouse assessed as fungal burden in mouse spleen at 3.5 mg/kg after 24 hrs; format: functional, organism-based
# Candida albicans [23] = experiment: Antifungal activity against Candida albicans CBS 562 infected in ICR mouse assessed as increase in survival rate of animal at 3.5 mg/kg after 24 days; format: functional, organism-based
# Candida albicans [24] = experiment: Antifungal activity against Candida albicans CBS 562 infected in ICR mouse assessed as fungal burden in mouse spleen at 7 mg/kg after 24 hrs; format: functional, organism-based
# Mus musculus [25] = experiment: Metabolic stability in ICR mouse assessed as hydrolysis at 1 mg/kg, iv after 24 hrs by HPLC analysis; format: ADME, organism-based; settings: in vivo
# [26] = Volume of distribution in ICR mouse at 1 mg/kg, iv after 24 hrs by HPLC analysis; format: ADME, organism-based; settings: in vivo
# Candida albicans [27] = experiment: Antifungal activity against Candida albicans CBS 562 infected in ICR mouse assessed as fungal burden in mouse kidney at 3.5 mg/kg after 24 hrs; format: functional, organism-based
# Mus musculus [28] = experiment: AUC(0 to 24 hrs) in ICR mouse at 1 mg/kg, iv after 24 hrs by HPLC analysis; format: ADME, organism-based; parameters: dose 1 mg/kg, time < 24 hr, route intravenous; settings: in vivo
# Candida albicans [29] = experiment: Antifungal activity against Candida albicans CBS 562 assessed as viable cells at 2 times MIC after 2 hrs by time kill analysis relative to control; format: functional
# Mus musculus [30] = experiment: Metabolic stability in ICR mouse assessed as hydrolysis at 7.5 mg/kg, iv after 24 hrs by HPLC analysis; format: ADME, organism-based; settings: in vivo
# [31] = Mean residence time(0 to 24 hrs) in ICR mouse at 1 mg/kg, iv after 24 hrs by HPLC analysis; format: ADME, organism-based; settings: in vivo
# MEF [32] = experiment: Cytotoxicity against mouse MEF cells assessed as cell viability at 1000 ug/ml after 24 hrs by MTT assay; format: cell-based
# [33] = AUC(0 to 24 hrs) in ICR mouse at 7.5 mg/kg, iv after 24 hrs by HPLC analysis; format: ADME, organism-based; parameters: time < 24 hr, dose 7.5 mg/kg, route intravenous; settings: in vivo
# Serum = experiment: Metabolic stability in mouse serum assessed as hydrolysis after 24 hrs by HPLC analysis; format: ADME
# [34] = Elimination rate constant in ICR mouse at 7.5 mg/kg, iv by HPLC analysis; format: ADME, organism-based; settings: in vivo
# Mus musculus [35] = experiment: Metabolic stability in ICR mouse at 7.5 mg/kg, iv after 48 hrs by HPLC analysis; format: ADME, organism-based; settings: in vivo
# [36] = Elimination half life in ICR mouse at 7.5 mg/kg, iv by HPLC analysis; format: ADME, organism-based; settings: in vivo, read-out: beta t1/2 (converted)
# [37] = Volume of distribution in ICR mouse at 7.5 mg/kg, iv after 24 hrs by HPLC analysis; format: ADME, organism-based; settings: in vivo
# [38] = Clearance in ICR mouse at 7.5 mg/kg, iv after 24 hrs by HPLC analysis; format: ADME, organism-based; settings: in vivo
compound,measurement,setting,value
C[C@@H]1[C@H](O)[C@@H](C)/C=C/C=C/C=C/C=C/C=C/C=C/C=C/[C@H](O[C@@H]2O[C@H](C)[C@@H](O)[C@H](NC(=O)CCOCCOCCOCCOCCOCCOCCOCCOCCN)[C@@H]2O)C[C@@H]2O[C@](O)(C[C@@H](O)C[C@@H](O)[C@H](O)CC[C@@H](O)C[C@@H](O)CC(=O)O[C@H]1C)C[C@H](O)[C@H]2C(=O)O,MFC,Rhizopus arrhizus,8000 µg/mL
same,MIC,Rhizopus arrhizus,8 µg/mL
same,MFC,Aspergillus flavus,4 µg/mL
same,MIC,Aspergillus flavus,4 µg/mL
same,MTD,[1],22 mg/kg
same,MFC,Pichia kudriavzevii,8 µg/mL
same,MIC,Pichia kudriavzevii,4 µg/mL
same,Activity,[2],Toxic
same,solubility,[3],5500 µg/mL
same,MFC,Aspergillus terreus,32 µg/mL
same,MIC,Aspergillus terreus,32 µg/mL
same,degraded at 24 h,[4],0.5%
same,Stability,[5],Stable
same,MFC,Candida albicans [6],4 µg/mL
same,MIC,Candida albicans [6],1 µg/mL
same,IC50,MEF [7],280 µg/mL
same,MFC,Aspergillus niger,1 µg/mL
same,MIC,Aspergillus niger,1 µg/mL
same,MFC,Aspergillus fumigatus,4 µg/mL
same,MIC,Aspergillus fumigatus,4 µg/mL
C[C@@H]1[C@H](O)[C@@H](C)/C=C/C=C/C=C/C=C/C=C/C=C/C=C/[C@H](O[C@@H]2O[C@H](C)[C@@H](O)[C@H](N)[C@@H]2O)C[C@@H]2O[C@](O)(C[C@@H](O)C[C@@H](O)[C@H](O)CC[C@@H](O)C[C@@H](O)CC(=O)O[C@H]1C)C[C@H](O)[C@H]2C(=O)O [AMPHOTERICIN B],fraction unbound,[8],0.11
same,MFC,Rhizopus arrhizus,250 µg/mL
same,MIC,Rhizopus arrhizus,0.25 µg/mL
same,Activity,Candida albicans [9],Active
same,MFC,Aspergillus flavus,0.5 µg/mL
same,MIC,Aspergillus flavus,0.5 µg/mL
same,half-life,[10],958 min
same,Activity,Candida albicans [11],Active
same,Activity,Candida albicans [12],Active
same,k el,[13],1.19e-05 s⁻¹
same,MTD,[1],1.1 mg/kg
same,Stability,Mus musculus [14],Unstable
same,MRT last,[15],9.66 h
same,Activity,Candida albicans [16],Active
same,MFC,Pichia kudriavzevii,1 µg/mL
same,MIC,Pichia kudriavzevii,0.5 µg/mL
same,Activity,Candida albicans [17],Active
same,Activity,Candida albicans [18],Active
same,Activity,[2],Toxic
same,clearance,[19],0.00417 mL/min
same,solubility,[3],< 1 µg/mL
same,Activity,Candida albicans [20],Active
same,MFC,Aspergillus terreus,4 µg/mL
same,MIC,Aspergillus terreus,2 µg/mL
same,Activity,Candida albicans [21],Active
same,Activity,Candida albicans [22],Active
same,MFC,Candida albicans [6],0.5 µg/mL
same,MIC,Candida albicans [6],0.25 µg/mL
same,Activity,Candida albicans [23],Active
same,IC50,MEF [7],6.6 µg/mL
same,Activity,Candida albicans [24],Active
same,MFC,Aspergillus niger,0.5 µg/mL
same,MIC,Aspergillus niger,0.5 µg/mL
same,Stability,Mus musculus [25],Stable
same,Vd,[26],0.006 L
same,Activity,Candida albicans [27],Active
same,AUC,Mus musculus [28],63.983 µg·h/mL
same,Activity,Candida albicans [29],100%
same,MFC,Aspergillus fumigatus,0.5 µg/mL
same,MIC,Aspergillus fumigatus,0.25 µg/mL
COC(=O)[C@H]1[C@@H]2C[C@@H](O[C@@H]3O[C@H](C)[C@@H](O)[C@H](NC(=O)CCOCCOCCOCCOCCOCCOCCOCCOCCN)[C@@H]3O)/C=C/C=C/C=C/C=C/C=C/C=C/C=C/[C@H](C)[C@@H](O)[C@@H](C)[C@H](C)OC(=O)C[C@H](O)C[C@H](O)CC[C@@H](O)[C@H](O)C[C@H](O)C[C@](O)(C[C@@H]1O)O2,fraction unbound,[8],0.9
same,MFC,Rhizopus arrhizus,4000 µg/mL
same,MIC,Rhizopus arrhizus,4 µg/mL
same,Activity,Candida albicans [9],Active
same,MFC,Aspergillus flavus,2 µg/mL
same,MIC,Aspergillus flavus,2 µg/mL
same,Stability,Mus musculus [30],Stable
same,Activity,Candida albicans [11],Active
same,Activity,Candida albicans [12],Active
same,MRT last,[31],5.43 h
same,MTD,[1],42 mg/kg
same,Activity,MEF [32],Non-toxic
same,AUC(0-t) at 24 h,[33],421 µg·h/mL
same,Activity,Candida albicans [16],Active
same,MFC,Pichia kudriavzevii,4 µg/mL
same,MIC,Pichia kudriavzevii,2 µg/mL
same,Activity,Candida albicans [17],Active
same,Activity,Candida albicans [18],Active
same,Activity,[2],Non-toxic
same,Stability,Serum,Stable
same,solubility,[3],700 µg/mL
same,Activity,Candida albicans [20],Active
same,k el,[34],6.11e-05 s⁻¹
same,MFC,Aspergillus terreus,16 µg/mL
same,MIC,Aspergillus terreus,16 µg/mL
same,Activity,Candida albicans [21],Active
same,Stability,Mus musculus [35],Unstable
same,degraded at 24 h,[4],0.8%
same,half-life,[36],189 min
same,Stability,[5],Stable
same,Activity,Candida albicans [22],Active
same,Vd,[37],0.002 L
same,MFC,Candida albicans [6],2 µg/mL
same,MIC,Candida albicans [6],1 µg/mL
same,Activity,Candida albicans [23],Active
same,Activity,Candida albicans [24],Active
same,MFC,Aspergillus niger,2 µg/mL
same,MIC,Aspergillus niger,2 µg/mL
same,clearance,[38],0.00847 mL/min
same,Activity,Candida albicans [27],Active
same,Activity,Candida albicans [29],100%
same,MFC,Aspergillus fumigatus,2 µg/mL
same,MIC,Aspergillus fumigatus,1 µg/mL
